Experimental data as given in PMC6279569 (Clinical cancer research : an official journal of the …, 2018).

Experiments:
[1] = biological target: T1, human TRβ (Homo sapiens, UniProt P10828); assay: Human thyroid hormone receptor beta; format: cell-based; details: various concentrations, 24 h
T1 sequence (P10828 1-461): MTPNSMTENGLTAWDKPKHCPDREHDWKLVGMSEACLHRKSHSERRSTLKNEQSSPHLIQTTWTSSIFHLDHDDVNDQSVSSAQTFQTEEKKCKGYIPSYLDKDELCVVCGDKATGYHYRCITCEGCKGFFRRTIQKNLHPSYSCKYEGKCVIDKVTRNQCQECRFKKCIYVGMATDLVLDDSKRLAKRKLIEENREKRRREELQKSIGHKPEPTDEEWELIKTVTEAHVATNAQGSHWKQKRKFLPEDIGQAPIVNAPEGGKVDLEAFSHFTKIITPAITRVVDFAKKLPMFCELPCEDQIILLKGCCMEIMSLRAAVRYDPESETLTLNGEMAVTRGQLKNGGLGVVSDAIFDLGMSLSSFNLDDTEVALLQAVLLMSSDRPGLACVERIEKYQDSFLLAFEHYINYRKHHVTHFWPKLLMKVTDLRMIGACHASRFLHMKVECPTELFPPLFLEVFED
Outline: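 Commercial reporter cells constitutively expressing human TRβ, with luciferase driven by a TRβ-responsive promoter. Treated for 24 h with various concentrations of T3 (reference agonist) or test compound. TRβ activity read as luciferase relative luminescence units on a plate reader.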

[2] = tested on: HR-mediated DSB repair in DR-GFP cells; assay: Double stranded DNA break repair assay, DR-GFP; format: cell-based
Outline: (§1)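 U2OS-derived reporter lines carry stable GFP reporters: DR-GFP for HR and EJ5-GFP for end joining. Cells were grown in DMEM/10% FBS, seeded at 2.5×10⁴ cells/cm² and attached overnight. They were lipofected with an I-SceI expression plasmid; after 3 h, medium was replaced with fresh medium containing test compound at various concentrations (DMSO control). GFP-positive fraction was measured by flow cytometry 3 d post-transfection, relative to control.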

[3] = tested on: γH2A.X, caspase-3 and caspase-9 in cancer cells; assay: Western blot, cancer cells; format: cell-based, human
Outline: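 Conditions: SK-N-DZ cells with 3 µM AOH39 for 0, 6 or 24 h; cancer cells with 500 nM AOH1160 for the indicated times. Cells were lysed in Laemmli buffer, sonicated, run on 4–12% SDS-PAGE and blotted to nitrocellulose. After 5% milk block, blots were probed for γH2A.X, total H2A.X, cleaved and full-length caspase-3, and cleaved caspase-9. Detection used peroxidase secondaries and ECL.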

[4] = tested on: EJ-mediated DSB repair in EJ5-GFP cells; assay: Double stranded DNA break repair assay, EJ5-GFP; format: cell-based; details: 4 µM AOH39
Outline: as §1

[5] = tested on: SK-N-DZ and H524 cells; assay: Cell cycle analysis by PI flow cytometry, cancer cells; format: cell-based, human
[6] = biological target: T2, carboxyl esterase, ES-1 (Mus musculus, UniProt P23953); assay: Stability in plasma, rodent; format: in vitro ADME
T2 sequence (P23953 19-554): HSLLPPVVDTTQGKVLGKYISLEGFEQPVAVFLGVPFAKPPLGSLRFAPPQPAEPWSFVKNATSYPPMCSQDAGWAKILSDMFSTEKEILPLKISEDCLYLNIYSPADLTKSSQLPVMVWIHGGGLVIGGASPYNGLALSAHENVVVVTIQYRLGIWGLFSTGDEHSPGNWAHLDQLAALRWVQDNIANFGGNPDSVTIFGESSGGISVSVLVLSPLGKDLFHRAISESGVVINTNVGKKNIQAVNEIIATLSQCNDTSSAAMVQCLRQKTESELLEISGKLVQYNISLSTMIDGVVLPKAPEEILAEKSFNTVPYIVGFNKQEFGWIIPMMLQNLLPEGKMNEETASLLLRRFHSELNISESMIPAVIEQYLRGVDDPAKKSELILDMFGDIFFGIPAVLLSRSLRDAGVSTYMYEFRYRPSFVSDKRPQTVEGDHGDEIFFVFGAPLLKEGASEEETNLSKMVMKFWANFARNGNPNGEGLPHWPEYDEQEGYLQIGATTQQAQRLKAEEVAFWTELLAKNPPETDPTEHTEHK
Outline: (§2)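 Test compound was incubated in plasma at 37 °C, with aliquots removed at various times. Remaining parent was quantified by LC-MS/MS (UPLC gradient, positive-ion electrospray) and expressed as percent of input concentration.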

[7] = tested on: non-malignant cells (PBMC, 7SM0032, MCF10A, mammary epithelial cells, small airway epithelial cells); assay: Cell growth, CellTitor-Glo assay, non-malignant cells; format: cell-based; details: human PBMCs, 7SM0032 cells
[8] = tested on: glioblastoma stem cells; assay: Cell growth of glioblastoma stem cells; format: cell-based, human; details: 1 µM, 72 hours; PBT003, PBT707, PBT017
Outline: (§3)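 Cells derived from WHO grade IV glioblastoma or primary brain tissue, grown as neurospheres in DMEM/F12 with 20 ng/ml EGF, 20 ng/ml FGF, 5 µg/ml heparin, B27 and 2 mM L-glutamine. Seeded at 5 × 10³/ml or 3 × 10⁴/ml. Given DMSO or 1 µM compound for 72 h. Growth read by CellTiter-Glo luminescence relative to DMSO control, ± S.D.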

[9] = Stability in plasma, canine; format: in vitro ADME; details: 37°C
Outline: as §2

[10] = biological target: Recombinant human PCNA (Homo sapiens, UniProt P12004); assay: Saturation Transfer Difference; format: binding; details: T3 50 µM, AOH1160 expected 16 µM, 1 µM PCNA
Sequence of Recombinant human PCNA (P12004 whole entry): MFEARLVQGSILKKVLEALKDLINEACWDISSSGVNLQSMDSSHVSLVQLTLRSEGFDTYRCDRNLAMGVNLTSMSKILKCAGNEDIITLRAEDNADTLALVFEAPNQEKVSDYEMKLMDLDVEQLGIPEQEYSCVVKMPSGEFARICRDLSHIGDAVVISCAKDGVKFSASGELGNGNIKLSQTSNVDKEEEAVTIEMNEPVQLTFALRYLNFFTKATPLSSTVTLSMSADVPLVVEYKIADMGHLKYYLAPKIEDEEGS
Outline: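 Recombinant human PCNA (1 µM) in 15 mM D₂O phosphate buffer, pH 7.2, with 10 µM deuterated DTT and 2% D₆-DMSO. T3 (50 µM) was run with and without test compound; 4 µM DSS served as internal reference for ligand concentration. Spectra were taken at 25 °C, 700 MHz, cryoprobe. Saturation was at 0.9 ppm and reference at −30 ppm, acquired interleaved. STD = (I_Ref − I_STD)/I_Ref.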

[11] = tested on: SK-N-DZ cells; assay: TUNEL assay, cancer cells; format: cell-based, human; details: 500 nM AOH1160, 24 h
Outline: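 Cells were seeded at 1×10⁵/ml on chamber slides. Once attached, they were treated 24 h with 500 nM test compound, then fixed. Apoptosis was detected by TUNEL with a TMR red in situ cell death kit; red TMR fluorescence marks free DNA ends.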

[12] = tested on: 7SM0032 and SAEC cells; assay: Cell cycle analysis by PI flow cytometry, non-malignant cells; format: cell-based, human; details: 500 nM AOH1160
Outline: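 7SM0032 cells (hEPM-1 medium) and SAEC (SAGM medium), 37°C, 5% CO2. Seeded at 1×10⁵/ml and attached overnight. Exposed to 500 nM test compound for the indicated time (methods: 6 or 24 h). Fixed in 60% ethanol, stained with propidium iodide, and analysed by flow cytometry. Cell-cycle populations, including sub-G1, were modelled from PI intensity.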

[13] = tested on: normal neural stem cells; assay: Cell growth of normal neural stem cells; format: cell-based; details: 1 µM, 72 hours; NSC005-007
Outline: as §3

[14] = tested on: SK-N-DZ NB cells; assay: Clonogenic assay with cisplatin, SK-N-DZ; format: cell-based, human; details: 500 nM AOH1160, 18 h
Outline: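 300 SK-N-DZ cells per 60-mm dish, attached overnight, then treated 18 h with or without various cisplatin concentrations, with or without 500 nM test compound. After two washes, cells were grown 3 weeks in fresh medium changed every 3 d. Colonies were stained with 0.5% crystal violet and counted. Combination index used the Bliss independence model: CI = (E_A+E_B−E_A*E_B)/E_AB.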

[15] = tested on: γH2A.X in 7SM0032 cells; assay: Western blot, non-malignant cells; format: cell-based, human; details: 500 nM AOH1160
Outline: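 7SM0032 cells treated with 500 nM compound for the indicated times, then lysed directly in Laemmli buffer on the plate. Immunoblot membranes blocked in 5% nonfat milk and probed with anti-γH2A.X. Detection with peroxidase-conjugated secondary antibody and ECL.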

[16] = Stability in plasma, human; format: in vitro ADME; details: 37°C
Outline: as §2

[17] = Stability in plasma, monkey; format: in vitro ADME; details: 37°C
Outline: as §2

[18] = Stability in plasma, Es1e/SCID mice; format: in vitro ADME; details: Es1^e/SCID mouse plasma, 37°C
Outline: as §2

[19] = Pharmacokinetic; format: in vivo, ES1^e/SCID mice
Outline: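 Test compound was dissolved at 60 °C under nitrogen in vehicle (Kolliphor HS 15, Poloxamer 407, BHA, BHT, propyl gallate). It was diluted to 4 mg/mL in 1:1 water:vehicle just before dosing and given orally at 40 mg/kg to male and female ES1^e/SCID mice. Plasma was taken by cardiac puncture at 0–24 h (3 male + 3 female per time point). Levels were measured by LC-MS/MS (positive ESI, MRM); PK parameters were derived by non-compartmental analysis.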

[20] = tested on: xenograft tumors of SK-N-BE(2)c, SK-N-AS, MDA-MB-468 and H82; assay: In vivo xenograft tumor model; details: 40 mg/kg once daily by oral gavage
[21] = tested on: 7SM0032 cells; assay: TUNEL assay, non-malignant cells; format: cell-based; details: 500 nM AOH1160, 24 h
Outline: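 7SM0032 cells (hEPM-1 medium, 37°C, 5% CO2) seeded at 1×10⁵/ml on chamber slides. Once attached, treated with 500 nM compound for 24 h. Fixed and labelled by TUNEL using a TMR-red in situ cell death kit. Red fluorescence at free DNA ends scored as apoptotic cells.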

[22] = tested on: SK-N-BE(2)c, H82 and H526 cells; assay: DNA combing analysis of replication fork extension; format: cell-based, human; details: 0.2 µM, 20 minutes, vs untreated control
Outline: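 Synchronized S-phase cells (DMEM, 10% FBS) pulsed with CldU for 10 min, washed, then IdU for 20 min with or without 0.2 µM compound. Cells lysed on slides and DNA fibres spread. Fibres immunostained for CldU (green) and IdU (red). Segment lengths from more than 30 fibres averaged ± SD. IdU lengths compared with the untreated control by Student's t-test.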

[23] = mouse, in vivo

With `O=C(CNC(=O)c1cccc2ccccc12)Nc1ccccc1Cc1ccccc1` [AOH39] the “thyroid hormone activity in TR reporter assay” value [1] was “neither AOH1160 nor AOH39 showed any thyroid hormone activity”, the “HR-mediated DNA repair” value ([2]; 4 µM AOH39) was “inhibited HR-mediated DNA repair” and the “intracellular γH2A.X levels” value ([3]; SK-N-DZ, 3 µM AOH39) was “enhanced intracellular γH2A.X levels”. The “EJ-mediated DNA repair” value [4] was “without exerting any statistically significant effect on EJ”, the cell cycle effect ([5]; SK-N-DZ, 3 µM AOH39, 6 or 24 h) was “caused cell cycle arrest of cancer cells at the S and, to a larger degree, G2/M phases” and the “apoptosis (sub-G1 population)” value ([5]; SK-N-DZ, 3 µM AOH39, 24 h) was “cancer cells start to die through apoptosis”.

For `O=C(CNC(=O)c1cccc2ccccc12)Nc1ccccc1Oc1ccccc1` [AOH1160], the “sensitivity to cleavage by ES-1” value ([6]; amide hydrolysis) was “sensitive to cleavage by the carboxyl esterase, ES-1”, the stability in plasma ([6]; rodent plasma, 37°C) was “not stable” and the “concentration up to which not significantly toxic” value [7] was “at least 5 µM”. The “growth of glioblastoma stem cells” value [8] was “inhibited the growth of glioblastoma stem cells”, the “thyroid hormone activity in TR reporter assay” value [1] was “neither AOH1160 nor AOH39 showed any thyroid hormone activity” and the stability in plasma [9] was “stable”. The “effect on STD values of T3” value [10] was “caused reduction of STD values of T3”, the “HR-mediated DNA repair” value ([2]; various concentrations of AOH1160) was “blocks DNA repair in DR-GFP” and the “apoptosis by TUNEL” value [11] was “increase in apoptosis”. The “cell cycle profiles of non-malignant cells” value [12] was “doesn’t significantly change the cell cycle profiles”, the “growth of normal neural stem cells” value [13] was “without significantly affecting the growth of normal neural stem cells” and the “sensitivity to cisplatin, colony formation” value [14] was “more sensitive to cisplatin treatment in the presence of AOH1160”. For the same compound, the “intracellular γH2A.X level in non-malignant cells” value [15] was “Nor does it increase intracellular γH2A.X level”, the stability in plasma [16] was “stable” and the stability in plasma [17] was “stable”. For the same compound, the stability in plasma [18] was “stable”, the half-life in vivo ([19]; PO, 40 mg/kg) was “about 3.5 h” and the oral availability ([19]; PO, 40 mg/kg) was “available to the animal through the oral dosing route”. For the same compound, the “peak concentration (CMAX)” value ([19]; PO, 40 mg/kg) was “well above the calculated IC50 of most cancer cell lines”, the “metabolites in animal plasma” value ([19]; mouse, in vivo) was “Metabolites derived from AOH1160 hydroxylation were observed” and the tumor burden ([20]; vs vehicle) was “significantly reduced tumor burden”. The “death or weight loss” value ([20]; data not shown) was “did not cause any death or significant weight loss”, the “apoptosis by TUNEL in non-malignant cells” value [21] was “Nor does it increase intracellular γH2A.X level (Fig 4b) or induce apoptosis” and the caspase activation ([3]; cancer cells, 500 nM AOH1160) was “activation of caspase-3 and caspase-9”. The γH2A.X levels ([3]; cancer cells, 500 nM AOH1160) was “increases γH2A.X levels”, the “length of IdU-incorporated DNA strands (replication fork extension)” value [22] was “significantly shorter IdU-incorporated DNA strands” and the “apoptosis (sub-G1 population)” value ([5]; 500 nM AOH1160) was “promotes apoptosis”. The cell cycle effect ([5]; neuroblastoma and small cell lung cancer cells, 500 nM AOH1160) was “causes cell cycle arrest”, the “toxicity in repeated dose study” value [23] was “No significant toxicity was observed” and the “maximum concentration achievable under STD NMR condition” value (15 mM D2O phosphate buffer, 2% D6-DMSO, determined by 1D NMR spectra) was “approximately 14.5 µM”. For the same compound, the permeability (not told) was “high permeability”.
